Here are results for ten compounds from paper PMC6970618 (Bioorganic & medicinal chemistry letters, 2018).

What is called pEC50 is the negative decadic logarithm of the EC50, by convention in mol/L. A low value points to a high EC50.

pEC50: −log10 of the molar value. Entries after “also recorded” stand apart in the source; their conditions may differ. Where two headings read alike, the source gives them in different places.

For data set [1], the system named is T. cruzi. As to the kind of experiment: T. cruzi cytostatic/cytocidal assay. The format is cell-based, Trypanosoma cruzi. The conditions noted are these: cytocidal versus cytostatic behaviour.
Data set [2] has as its target TcCYP51 (Trypanosoma cruzi, UniProt Q7Z1V1). In words: TcCYP51 counter-screen. The format is biochemical, T. cruzi. Conditions: for TcCYP51 inhibition: result in words.
Data set [3] is described as follows: Intrinsic clearance in mouse liver microsomes. It is filed as in vitro ADME. Conditions: result in words. A general note: Liver microsomes are a subcellular fraction often used to study metabolism.
Data set [4] has as its system Vero cells. As to the kind of experiment: Host Vero cell toxicity counter-read of the amastigote assay. It is filed as cell-based. In a few lines: (§1)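 Intracellular T. cruzi amastigotes cultured in Vero host cells, with the host Vero cells read in parallel. pEC50 is the mean of independent EC50 determinations: three or more ± standard deviation, or for some compounds two ± range.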

Data set [5] has as its system T. cruzi amastigotes. In words: Intracellular T. cruzi amastigote assay in Vero cells. It is filed as cell-based, Trypanosoma cruzi. The conditions noted are these: for EC50: Trypanosoma cruzi, Vero; for Tc pEC50: T. cruzi amastigote cultures in Vero cells, mean of three or more EC50 determinations ± standard deviation. In a few lines:
as §1

[6] abbreviates: host Vero cells, mean of three or more EC50 determinations ± standard deviation.

Sequence of TcCYP51 (Q7Z1V1 whole entry): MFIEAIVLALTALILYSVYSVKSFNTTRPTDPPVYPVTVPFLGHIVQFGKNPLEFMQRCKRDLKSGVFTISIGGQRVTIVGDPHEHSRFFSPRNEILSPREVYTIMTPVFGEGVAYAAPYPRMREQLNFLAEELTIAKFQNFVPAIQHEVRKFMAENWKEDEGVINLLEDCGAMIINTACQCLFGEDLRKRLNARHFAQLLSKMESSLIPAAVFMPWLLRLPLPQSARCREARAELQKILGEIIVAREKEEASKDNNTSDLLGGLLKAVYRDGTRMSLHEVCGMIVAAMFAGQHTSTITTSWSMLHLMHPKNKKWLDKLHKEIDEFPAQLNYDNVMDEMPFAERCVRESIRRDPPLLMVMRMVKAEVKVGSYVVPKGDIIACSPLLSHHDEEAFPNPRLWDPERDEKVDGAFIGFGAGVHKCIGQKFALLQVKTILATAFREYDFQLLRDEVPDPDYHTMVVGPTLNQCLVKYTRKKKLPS

On to `COc1cc(OC)cc(C(=O)N[C@H]2CC[C@H](Nc3nc(C)cc(N(C)C)n3)CC2)c1` [Compound 8b], for which the Cytocidal result in data set [1] is “cytocidal”. The TcCYP51 inhibition entry in data set [2] is reported as “no activity versus TcCYP51”.

For `COc1cc(OC)cc(C(=O)Nc2ccc(Nc3nc(C)cc(N(C)C)n3)cc2)c1` [Compound 1], the “stability in mouse liver microsomes (MLM)” value in data set [3] is “stable”. Also, in data set [1], the Cytocidal result was “cytocidal behavior”. In data set [4] (Table 2: host Vero cells, mean of two EC50 determinations ± range (1, 4b: ± standard deviation from > 2 determinations)), the “Vero pEC50” value worked out at 5.2 ± 0.3. In data set [2], this compound gave a negative logarithm of the EC50 (pEC50) of less than 5.00. Also, in data set [5] (read-out: pEC50 against T. cruzi parasites (converted)), the EC50 is 126 nM.

Regarding `Cc1cc(N(C)C)nc(NC2CCN(C(=O)Cc3ccc(F)cc3F)CC2)n1` [Compound 6e], the EC50 in data set [5] (read-out: Tc pEC50 (converted)) was 3160 nM.

For `Cc1cc(N(C)C)nc(NCc2ccccc2)n1` [Compound 6a], the Cytocidal result in data set [1] was “cytocidal”. The “Vero pEC50” value in data set [4] (setting [6]) is reported as less than 4.3. Besides, the TcCYP51 inhibition entry in data set [2] is recorded as “did not inhibit TcCYP51”. Also, the “Tc pEC50” value in data set [5] was 5.5 ± 0.3. Further, the EC50 in data set [5] (read-out: Tc pEC50 (converted)) was 3160 nM.

Turning to `COc1cc(Nc2nc(C)cc(N(C)C)n2)ccc1F` [Compound 4d], in data set [1], the Cytocidal entry is “cytocidal”. Further, in data set [4] (setting [6]), the “Vero pEC50” value was 4.5 ± 0.1. In data set [2], the TcCYP51 inhibition entry was “did not inhibit TcCYP51”. For the same compound, the “Tc pEC50” value in data set [5] stood at 6.4 ± 0.3.

Take `COc1cc(Nc2nc(C)cc(N3CCCC3)n2)ccc1F` [Compound 13b]: the EC50 in data set [5] (read-out: Tc pEC50 (converted)) is 316 nM.

Take `COc1cc(Nc2nc(C(C)C)cc(N(C)C)n2)ccc1F` [Compound 18c]: in data set [5] (read-out: Tc pEC50 (converted)), the EC50 is 2000 nM.

As to `COc1cc(Nc2cc(C)nc(NCc3ccccc3)n2)ccc1F` [Compound 17c], the Cytocidal entry in data set [1] is listed as “cytostatic behavior; also recorded: no longer cytocidal”. Besides, the EC50 in data set [5] (read-out: Tc pEC50 (converted)) was 79.4 nM.

Turning to `COc1cc(Nc2nc(C(=O)N3CCCC3)cc(N(C)C)n2)ccc1F` [Compound 18e], the EC50 in data set [5] (read-out: Tc pEC50 (converted)) is 31600 nM.

For `Cc1cc(N(C)C)nc(Nc2ccc(C(=O)N3CCCCC3)cc2)n1` [Compound 5a], the “toxicity against the host cells” value in data set [4] (at the top concentration tested (50 μM)) is recorded as “no toxicity”. Also, in data set [5] (read-out: Tc pEC50 (converted)), the EC50 was 2000 nM.
